Assay results: ChEMBL document CHEMBL1833841, “Synthesis and biological evaluation of a novel class of isatin analogs as dual inhibitors of tubulin polymerization and Akt pathway” (Bioorg Med Chem, 2011)
Where a name gives a salt, the structure may show the parent alone. Activity calls are given as the source filed them. No cut-off for these calls is given here.

Key:
[1] = system: HT-29; assay: Induction of apoptosis in human HT-29 cells assessed as dead cells at 5 uM after 24 hrs by PE annexin V and 7-Aminoactinomycin D staining-based flow cytometry (reference value: 1.33%); format: functional
Procedure, shortened: (§1)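 HT29 cells (RPMI, 10% FBS) treated with 1.25, 2.5 or 5 μM, or DMSO control, for 24 h at 37 °C. Cells then harvested, washed twice in cold PBS and resuspended at 1×10^6 cells/ml in binding buffer. Stained with PE annexin V and 7-AAD for 15 min at RT in the dark, then analysed by flow cytometry. 7-AAD-positive cells counted as dead.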

[2] = system: HT-29; assay: Induction of apoptosis in human HT-29 cells at 5 uM after 24 hrs by PE annexin V and 7-Aminoactinomycin D staining-based flow cytometry (reference value: 6.8%); format: functional; procedure, shortened: as §1
[3] = system: HT-29; assay: Induction of apoptosis in human HT-29 cells assessed as increase in caspase 3/7 activation after 24 hrs by fluorescence spectrophotometry relative to control; format: functional; set-up: concentration or dose not given beside the values
Procedure, shortened: (§2)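 HT29 cells seeded at 1×10^4/well and grown 24 h, then treated 24 h with 1.25–5 µM compound or DMSO. Equal volume of Apo-ONE caspase-3/7 reagent added, shaken 30 s, incubated 2 h at RT. Cleaved-substrate fluorescence read at ex 498/em 521 nm, expressed relative to DMSO cells. Means ± SD, triplicate, one representative experiment.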

[4] = system: A549; assay: Cytotoxicity against human A549 cells after 48 hrs by MTS assay; format: functional, cell-based; settings: A549, 48 h
Procedure, shortened: (§3)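 A549, MCF-7 and UACC903 cells grown in DMEM with 10% FBS at 37°C, 5% CO2. 5×10^3 cells/well were left to adhere 24 h, then treated 48 h with compound (DMSO stock diluted in DMEM, 0.5–50 µM). MTS read at 490 nm and normalized to control. Dose-response fitted as sigmoidal, variable slope. Triplicates from at least two independent experiments.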

[5] = system: UACC-903; assay: Cytotoxicity against human UACC903 cells after 48 hrs by MTS assay; format: functional, cell-based; settings: UACC-903, 48 h; procedure, shortened: as §3
[6] = system: HT-29; assay: Induction of apoptosis in human HT-29 cells assessed as early apoptotic cells at 5 uM after 24 hrs by PE annexin V and 7-Aminoactinomycin D staining-based flow cytometry (reference value: 1.37%); format: functional
Procedure, shortened: (§4)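 HT29 cells were treated with 1.25–5.0 µM compound or DMSO for 24 h at 37°C, harvested by low-speed centrifugation and washed twice in cold PBS. They were resuspended in binding buffer at 1×10^6 cells/ml, stained with PE annexin V and 7-AAD for 15 min at RT in the dark, and quantified by flow cytometry.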

[7] = system: HT-29; assay: Induction of apoptosis in human HT-29 cells assessed as dead cells at 1.25 uM after 24 hrs by PE annexin V and 7-Aminoactinomycin D staining-based flow cytometry (reference value: 1.33%); format: functional; procedure, shortened: as §1
[8] = system: HT-29; assay: Inhibition of AKT expression in human HT-29 cells assessed as total AKT level at 2 uM after 24 hrs by Western blotting; format: functional, cell-based
Procedure, shortened: (§5)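 HT29 cells treated 24 h with 1 or 2 µM compound or no drug. Lysed in HEPES/NaCl/EDTA/NP40 buffer with phosphatase and protease inhibitors. Protein equalized by Bradford, run on 10% gels, semi-dry transfer to nitrocellulose, blocked in 5% milk. Pan-Akt or phospho-Akt rabbit polyclonal primaries overnight at 4°C, HRP secondaries, chemiluminescence. β-actin loading control.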

[9] = system: HT-29; assay: Induction of apoptosis in human HT-29 cells assessed as viable cells at 2.5 uM after 24 hrs by PE annexin V and 7-Aminoactinomycin D staining-based flow cytometry (reference value: 93.2%); format: functional; settings: HT-29, 24 h, read-out: Activity; procedure, shortened: as §4
[10] = system: HT-29; assay: Induction of apoptosis in human HT-29 cells assessed as viable cells at 1.25 uM after 24 hrs by PE annexin V and 7-Aminoactinomycin D staining-based flow cytometry (reference value: 93.2%); format: functional; settings: HT-29, 24 h, read-out: Activity; procedure, shortened: as §4
[11] = target: RAC-alpha serine/threonine-protein kinase (Homo sapiens) (UniProt P31749); assay: Inhibition of AKT phosphorylation in human HT-29 cells assessed as p-AKT level at 1 uM after 24 hrs by Western blotting; format: cell-based; procedure, shortened: as §5
Chain of RAC-alpha serine/threonine-protein kinase (Homo sapiens) (P31749 whole entry): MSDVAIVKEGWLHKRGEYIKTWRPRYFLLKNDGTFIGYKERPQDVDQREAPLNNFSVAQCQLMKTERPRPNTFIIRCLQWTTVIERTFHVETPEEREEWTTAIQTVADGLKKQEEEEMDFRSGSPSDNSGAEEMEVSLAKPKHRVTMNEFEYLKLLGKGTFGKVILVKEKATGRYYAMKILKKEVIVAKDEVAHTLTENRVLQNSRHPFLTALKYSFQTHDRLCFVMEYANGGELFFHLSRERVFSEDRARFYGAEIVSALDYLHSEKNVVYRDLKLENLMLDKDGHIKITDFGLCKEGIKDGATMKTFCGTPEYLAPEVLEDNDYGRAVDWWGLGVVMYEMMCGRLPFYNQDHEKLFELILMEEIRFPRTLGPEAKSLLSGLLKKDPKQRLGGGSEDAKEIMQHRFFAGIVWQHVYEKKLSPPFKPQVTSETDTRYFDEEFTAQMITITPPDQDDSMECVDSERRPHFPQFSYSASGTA

[12] = system: HT-29; assay: Induction of apoptosis in human HT-29 cells assessed as dead cells at 2.5 uM after 24 hrs by PE annexin V and 7-Aminoactinomycin D staining-based flow cytometry (reference value: 1.33%); format: functional; procedure, shortened: as §1
[13] = system: HT-29; assay: Induction of apoptosis in human HT-29 cells assessed as increase in caspase 3/7 activation after 24 hrs by fluorescence spectrophotometry; format: functional, cell-based; procedure, shortened: as §2
[14] = system: HT-29; assay: Induction of apoptosis in human HT-29 cells at 2.5 uM after 24 hrs by PE annexin V and 7-Aminoactinomycin D staining-based flow cytometry; format: functional; procedure, shortened: as §1
[15] = system: HT-29; assay: Induction of apoptosis in human HT-29 cells after 24 hrs by PE annexin V and 7-Aminoactinomycin D staining-based flow cytometry; format: functional, cell-based; procedure, shortened: as §4
[16] = system: MCF7; assay: Cytotoxicity against human MCF7 cells after 48 hrs by MTS assay; format: functional, cell-based; settings: MCF7, 48 h; procedure, shortened: as §3
[17] = system: HT-29; assay: Induction of apoptosis in human HT-29 cells assessed as viable cells at 5 uM after 24 hrs by PE annexin V and 7-Aminoactinomycin D staining-based flow cytometry (reference value: 93.2%); format: functional; settings: HT-29, 24 h, read-out: Activity; procedure, shortened: as §4
[18] = system: HT-29; assay: Induction of apoptosis in human HT-29 cells assessed as late apoptosis or necrotic cells at 5 uM after 24 hrs by PE annexin V and 7-Aminoactinomycin D staining-based flow cytometry (reference value: 4.1%); format: functional; procedure, shortened: as §4
[19] = system: HT-29; assay: Induction of apoptosis in human HT-29 cells assessed as late apoptosis or necrotic cells at 2.5 uM after 24 hrs by PE annexin V and 7-Aminoactinomycin D staining-based flow cytometry (reference value: 4.1%); format: functional; procedure, shortened: as §4
[20] = system: HT-29; assay: Induction of apoptosis in human HT-29 cells assessed as early apoptotic cells at 2.5 uM after 24 hrs by PE annexin V and 7-Aminoactinomycin D staining-based flow cytometry (reference value: 1.37%); format: functional; procedure, shortened: as §4
[21] = system: HT-29; assay: Cytotoxicity against human HT-29 cells after 48 hrs by MTS assay; format: functional, cell-based; settings: HT-29, 48 h
Procedure, shortened: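 HT29 cells maintained in RPMI with 10% FBS. 5×10^3 cells/well were left to adhere 24 h, then exposed 48 h to compound (DMSO stock diluted in DMEM, 0.5–50 µM). MTS absorbance at 490 nm normalized to control. IC50 from sigmoidal variable-slope fit. Triplicates, at least two independent experiments.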

[22] = system: HT-29; assay: Induction of apoptosis in human HT-29 cells at 1.25 uM after 24 hrs by PE annexin V and 7-Aminoactinomycin D staining-based flow cytometry; format: functional; procedure, shortened: as §1
[23] = system: HT-29; assay: Inhibition of AKT expression in human HT-29 cells assessed as total AKT level at 1 uM after 24 hrs by Western blotting; format: functional, cell-based; procedure, shortened: as §5
[24] = system: HT-29; assay: Induction of apoptosis in human HT-29 cells assessed as early apoptotic cells at 1.25 uM after 24 hrs by PE annexin V and 7-Aminoactinomycin D staining-based flow cytometry (reference value: 1.37%); format: functional; procedure, shortened: as §4
[25] = system: HT-29; assay: Induction of apoptosis in human HT-29 cells assessed as late apoptosis or necrotic cells at 1.25 uM after 24 hrs by PE annexin V and 7-Aminoactinomycin D staining-based flow cytometry (reference value: 4.1%); format: functional; procedure, shortened: as §4
[26] = species on record: Bos taurus; assay: Inhibition of bovine brain tubulin polymerization at 10 uM after 1 hrs by fluorescence assay
Procedure, shortened: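 Compound at 10 µM final, DMSO as control. Fluorescence (ex 360, em 440 nm) read every 10 s for 1 h at 37°C, duplicate wells.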

SMILES | Activity [1] | Activity [2] | fold change (FC) [3] | IC50 [4] | IC50 [5] | Activity [6] | Activity [7] | viability at 2.5 µM [9] | viability at 1.25 µM [10] | Activity [12] | Activity [13] | Activity [14] | Activity [15] | IC50 [16] | viability at 5 µM [17] | Activity [18] | Activity [19] | Activity [20] | IC50 [21] | inhibition [26] | also measured
O=C1C(=O)N(Cc2ccc(CN=C=S)cc2)c2c(Br)cc(Br)cc21 | 10.8% | 61.23% | 16 | 3.82 µM | 3.11 µM | 2.93% | 4.29% | 63.4% | 83.6% | 6.56% | Dose-dependent effect | 36.64% | Dose-dependent effect | 12 µM | 38.8% | 47.5% | 23.3% | 6.78% | 1.09 µM | 77% | inhibition [8]: Active; inhibition [11]: inactive; Activity [22]: 16.38%; inhibition [23]: Active; Activity [24]: 3.5%; Activity [25]: 8.59%
N#CSCCCCN1C(=O)C(=O)c2cc(Br)cc(Br)c21 | – | – | – | 5.53 µM | 2.06 µM | – | – | – | – | – | – | – | – | 22.1 µM | – | – | – | – | 2.42 µM | – | –
N#C[Se]CCCCN1C(=O)C(=O)c2cc(Br)cc(Br)c21 | – | – | – | 3.15 µM | 9.03 µM | – | – | – | – | – | – | – | – | 1.53 µM | – | – | – | – | 2.39 µM | – | –
N#C[Se]CCCN1C(=O)C(=O)c2cc(Br)cc(Br)c21 | 1.89% | 56.28% | 16 | 3.46 µM | 21.6 µM | 48.6% | 1.53% | 89.6% | 92.1% | 1.92% | Dose-dependent effect | 10.44% | Dose-dependent effect | 1.65 µM | 43.8% | 5.79% | 6.27% | 2.25% | 3.18 µM | 63% | Activity [22]: 7.92%; Activity [24]: 1.94%; Activity [25]: 4.45%
CC[C@]1(O)C[C@@H]2CN(CCc3c([nH]c4ccccc34)[C@@](C(=O)OC)(c3cc4c(cc3OC)N(C)[C@H]3[C@@](O)(C(=O)OC)[C@H](OC(C)=O)[C@]5(CC)C=CCN6CC[C@]43[C@@H]65)C2)C1 [VINBLASTINE SULFATE] | – | – | – | – | 1.65 µM | – | – | – | – | – | – | – | – | – | – | – | – | – | 0.55 µM | 66% | –
O=C1C(=O)N(CCCCCl)c2c(Br)cc(Br)cc21 | – | – | – | 3.81 µM | 3.74 µM | – | – | – | – | – | – | – | – | 14.9 µM | – | – | – | – | 2.51 µM | – | –
